High-throughput results as filed in PubChem BioAssay.
TAAR1 agonist: human TAAR1 agonism. activation, % at 3 µM. 360,000 compounds, 0.99% hits. CHO RD-HGA16 TAAR1, Fluo-8 calcium fluorescence; vehicle wells 0%, saturating PEA agonist 100%;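 active = activation above the mean activation of all test compounds in the run plus 3 SD, cut at about 38% in these data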
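Test system: RD-HGA16 (CHO) cells co-expressing Gα16 and hTAAR1; dosing: one-point dosing at 3 µM (nominal); timing: 17-24 h seeding, 75 min 37 °C dye, 30 min RT; signal: kinetic Fluo-8 calcium fluorescence; read-out basis: % activation relative to PEA EC100 response; controls: DMSO and PEA EC100; replicates: n 1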
ANO1 activ: activates or potentiates the mouse TMEM16A chloride channel. 340,000 compounds, 0.3% hits. HEK293 TMEM16A/YFP-H148Q/I152L, iodide quench fluorescence; hits give low values. B-score at 10 µM. Q8BHY3;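 active = fluorescence-ratio B-score plate-corrected deviation score at least 3 library SD below zero, with starting fluorescence score within 5 deviations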;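 note: channel opened by trigger with iodide after compound preincubation; score built on the fluorescence ratio of max minus min over baseline; more negative score means more quench and so TMEM16A activation or potentiation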
CRFBP-R2 block: blocks CRF-induced signaling of the CRF-BP/CRF-R2 complex. AID 588475. 350,000 compounds, 0.59% hits. inhibition, % at 11.8 µM. HEK293 CRF-R2/CRF-BP, CRF-induced calcium fluorescence;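 active = inhibition of the ligand-induced calcium signal above about 50% at the single tested concentration, limit read from the data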
ANO1 block: inhibitors of mouse TMEM16A calcium-activated chloride channel; HEK293 TMEM16A/YFP iodide influx fluorescence, ionomycin; normalized B-score (activity score, 25-100; higher = stronger inhibition) at 10 µM; 310,000 compounds, 1.2% hits;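 active = ratio plate-corrected score three or more library SD toward inhibition, starting fluorescence score within five deviations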;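 note: score derived from kinetic fluorescence span divided by baseline fluorescence per well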
CRFBP-R2 agonist: CRF-BP/CRF-R2 complex agonism. AID 588473. HEK293 CRF-R2/CRF-BP, calcium dye fluorescence (FLIPR); percent of saturating CRF peptide response. 350,000 compounds, 0.46% hits. activation, % at 13.2 µM;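 active = activation of at least 50%, plus an integration ratio under a set limit after plate pattern correction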;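 note: plate controls were neutral control wells without compound for no effect and CRF at EC100 for full effect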
TAAR1 antag: human TAAR1 antagonism | Q96RJ0 | CHO RD-HGA16 TAAR1, Fluo-8 calcium fluorescence, antagonist | inhibition, % at 3 µM | 360,000 compounds, 1.5% hits | AID 624466;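 active = inhibition above a per-plate cutoff, the mean inhibition of test compounds on that plate plus 3 SD, cut at about 49% in these data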;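 note: 0% = DMSO plus EC80 beta-PEA response and 100% = DMSO alone without agonist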
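test system = CHO RD-HGA16 cells bearing hTAAR1 | replication = singlicate | controls = DMSO-only wells and EC80 β-PEA-stimulated wells | reagent = EC80 β-phenethylamine stimulus | read-out basis = percent inhibition of PEA-evoked calcium signal, max/basal emission ratio | schedule = seeding 17-24 h prior, 75-min 37 °C, 30-min RT dye loading | signal = kinetic Fluo-8 calcium fluorescence measurement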
TAAR1 nonsel count: nonselective antagonism, TAAR1 counter-screen | counterscreen cell line, calcium fluorescence, antagonist mode | AID 651780 | 2,400 compounds, 77% hits | inhibition, % at 3 µM | shares compounds with TAAR1 antag; in the data active = inhibition above about 22%;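 note: CHO-Ga16 host cells stimulated with ATP at an EC80 level; 0% = agonist EC80 plus vehicle and 100% = vehicle without agonist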
TAAR1 antag conf: human TAAR1 antagonism, confirmed; shares compounds with TAAR1 antag; TAAR1-expressing cells, fluorescence antagonist read-out; inhibition, % at 3 µM; 2,400 compounds, 40% hits; in the data active = inhibition above about 49%;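 note: CHO-Ga16 host cells challenged with agonist PEA near its EC80; 0% = agonist at EC80 plus vehicle and 100% = vehicle with no agonist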
Ga16 ag counter: nonselective Ga16 agonism, counter-screen. shares compounds with TAAR1 antag. Ga16-expressing cells, calcium fluorescence, agonist counterscreen. activation, % at 3 µM. 2,400 compounds, 18% hits; in the data active = activation above about 12%;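 note: 0% = vehicle wells and 100% = saturating stimulus response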
TAAR1 ag count: TAAR1 agonism, antagonist counter-screen. activation, % at 3 µM. hTAAR1 cell line, fluorescence activation, agonist mode. 2,400 compounds, 2% hits. shares compounds with TAAR1 antag; in the data active = activation above about 37%;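 note: CHO cells stably expressing TAAR1 with calcium dye readout; 0% = DMSO vehicle and 100% = full agonist response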
Active calls of the source: *; i = inactive; x = no result given. This is a sample that favours compounds with a hit; in the whole collection about 3.9% have one here.

SMILES	TAAR1 agonist	ANO1 activ	CRFBP-R2 block	ANO1 block	CRFBP-R2 agonist	TAAR1 antag	TAAR1 nonsel count	TAAR1 antag conf	Ga16 ag counter	TAAR1 ag count
Cc1ccc2cc(C#N)c(N3CCN(C(=O)c4ccccc4)CC3)nc2c1	8	i	6	i	-4	71*	34*	39	8	3
COc1ccc(S(=O)(=O)Cc2ccc(C(=O)N3CCN(Cc4ccccc4)CC3)o2)cc1	-1	i	9	i	0	19	x	x	x	x
CC(=O)Nc1ccc(S(=O)(=O)N(Cc2ccco2)Cc2cc3ccccc3[nH]c2=O)cc1	19	i	-24	i	0	73*	27*	57*	9	11
CC(C)(C)n1nnnc1CN1C2CCC1CC(NC(=O)Nc1ccccc1)C2 (stereo unspecified)	5	i	14	i	0	-3	x	x	x	x
CCOC(=O)Cc1csc(NC(=O)c2cc(-c3ccncc3)nc3ccccc23)n1	14	i	-5	x	-1	64*	33*	50*	9	7
Cc1ccc(S(=O)(=O)N(C)c2ccc(C(=O)N(CC(C)C)C3CCS(=O)(=O)C3)cc2)cc1 (stereo unspecified)	0	i	0	i	-1	3	x	x	x	x
O=C(Nc1ccc(-c2noc(CCc3ccccc3)n2)cc1)c1cccnc1	24	i	-22	i	0	69*	37*	51*	14*	14
COc1ccc(-c2cc(NC=O)c3ncc(-c4ccc(C(C)=O)cc4)n3c2)cc1OC	8	x	x	x	x	26	x	x	x	x
CC1C(=O)Nc2ccccc2N1C(=O)c1ccccc1 (stereo unspecified)	5	i	1	i	-1	8	x	x	x	x
CCN1CCN(C(c2cccc(OC)c2)c2sc3nc(C)nn3c2O)CC1 (stereo unspecified)	0	i	27	i	0	-7	x	x	x	x
COc1cccc(-c2nn(-c3ccccc3)cc2C(=O)Nc2nccs2)c1	8	i	2	i	0	65*	20	49*	4	4
CC(C)c1ccc(S(=O)(=O)N2CCN(C(=O)Cc3ccsc3)CC2)cc1	-1	i	15	i	-1	3	x	x	x	x
CCOC(=O)C1=C(COC(=O)/C=C/c2cccc(OC)c2)NC(=O)NC1C (stereo unspecified)	17	i	-17	i	-1	67*	22*	53*	9	14
O=C(CSc1n[nH]c(=O)n1C1CC1)Nc1cc(Cl)ccc1Oc1ccccc1	21	i	-18	i	1	79*	47*	66*	14*	13
O=S(=O)(/N=C(/Nc1ccc(Cl)c(S(=O)(=O)N2CCOCC2)c1)c1ccc(F)cc1)c1ccccc1	15	i	7	i	3	71*	33*	57*	11	14
C=CC[C@@H](CC(=O)N(CCO)Cc1ccccc1)C(=O)N[C@H](COC(=O)[C@@H](CC=C)Cc1ccc(F)cc1)Cc1ccccc1	11	i	-7	x	2	75*	27*	48	7	7
CCc1nnc(NC(=O)[C@@H](NS(=O)(=O)c2ccc3c(c2)OCCO3)C(C)C)s1	0	i	5	x	-2	-12	x	x	x	x
CCN(CC(=O)Nc1ccc(NC(C)=O)cc1)C(=O)c1ccc(N(C)S(=O)(=O)c2ccc(C)cc2)cc1	-4	i	5	x	0	101*	1	-2	1	-2
CCOC(=O)C1=C(COC(=O)/C=C/c2ccc(OC)cc2)NC(=O)NC1C (stereo unspecified)	13	i	-6	x	1	43	x	x	x	x
O=Cc1ccc(N2CCCC2)c([N+](=O)[O-])c1	8	i	6	i	-2	-2	x	x	x	x
COc1ccc(N2CCN(CC(=O)Nc3ccccc3C(=O)NC(C)c3ccccc3)CC2)cc1 (stereo unspecified)	16	x	-30	x	-1	61*	15	39	7	16
COc1ccc(Nc2cc(C(=O)NCc3ccco3)c3ccccc3n2)c(OC)c1	8	i	9	i	1	51*	9	24	6	3
O=C(Nc1ccc(Cl)c(Cl)c1)N1CCSCC1	9	i	-18	i	1	12	x	x	x	x
COc1ccccc1N1CCN(C(=O)c2ccc(Br)o2)CC1	-3	i	-4	x	-1	101*	9	15	11	15
CN(C)S(=O)(=O)c1cccc(NC(=O)COC(=O)c2cccn2C)c1	1	i	22	i	-1	-14	x	x	x	x
SMILES	TAAR1 agonist	ANO1 activ	CRFBP-R2 block	ANO1 block	CRFBP-R2 agonist	TAAR1 antag	TAAR1 nonsel count	TAAR1 antag conf	Ga16 ag counter	TAAR1 ag count
Cc1c(OCC(=O)NC2CCN(Cc3ccccc3)CC2)ccc2c3c(c(=O)oc12)CCC3	0	i	-23	i	0	-11	x	x	x	x
Cc1ccc(S(=O)(=O)N2CCOCC2)cc1C(=O)Nc1ccc(-c2cn3ccsc3n2)cc1	18	i	7	i	-1	74*	30*	75*	10	9
O=C1NC2(CCCCCC2)C(=O)N1Cc1cccc(Cl)c1	0	i	3	i	2	8	x	x	x	x
CC[C@H](C)C(N)c1cn(C(CCCN=C(N)N)C(=O)N2CCNCC2)nn1 (stereo partly specified)	8	i	11	i	0	-5	x	x	x	x
COc1ccc(Cl)cc1-c1cc(C(=O)NCc2cccc(C(F)(F)F)c2)[nH]n1	-1	x	x	x	x	-9	x	x	x	x
O=[N+]([O-])c1ccc(Sc2ccc(Cl)c(Cl)c2)nc1	2	i	28	i	-1	-5	x	x	x	x
CCOC(=O)[C@]12CCC=C1N(Cc1ccco1)C(=O)[C@H](CC(=O)NCCCN1CCCC1=O)C2	2	x	x	x	x	0	x	x	x	x
C[C@@H]1CC=C[C@@H]2[C@H]1C(=O)N(Cc1ccccc1)[C@H]2c1ccccc1Br	4	i	-3	x	1	70*	21	39	6	11
